Activity calls are given as the source filed them. The calls are words filed in the database; no cut-off is given here.
Assays:
Format in all cases: functional, cell-based
[1] = target: T1, Extracellular calcium-sensing receptor (Rattus norvegicus) (UniProt P48442); assay: Activity at rat CaSR in CHO cells assessed as inhibition of calcium ion-induced [3H]inositol phosphate accumulation at 1 uM
T1 sequence (whole entry): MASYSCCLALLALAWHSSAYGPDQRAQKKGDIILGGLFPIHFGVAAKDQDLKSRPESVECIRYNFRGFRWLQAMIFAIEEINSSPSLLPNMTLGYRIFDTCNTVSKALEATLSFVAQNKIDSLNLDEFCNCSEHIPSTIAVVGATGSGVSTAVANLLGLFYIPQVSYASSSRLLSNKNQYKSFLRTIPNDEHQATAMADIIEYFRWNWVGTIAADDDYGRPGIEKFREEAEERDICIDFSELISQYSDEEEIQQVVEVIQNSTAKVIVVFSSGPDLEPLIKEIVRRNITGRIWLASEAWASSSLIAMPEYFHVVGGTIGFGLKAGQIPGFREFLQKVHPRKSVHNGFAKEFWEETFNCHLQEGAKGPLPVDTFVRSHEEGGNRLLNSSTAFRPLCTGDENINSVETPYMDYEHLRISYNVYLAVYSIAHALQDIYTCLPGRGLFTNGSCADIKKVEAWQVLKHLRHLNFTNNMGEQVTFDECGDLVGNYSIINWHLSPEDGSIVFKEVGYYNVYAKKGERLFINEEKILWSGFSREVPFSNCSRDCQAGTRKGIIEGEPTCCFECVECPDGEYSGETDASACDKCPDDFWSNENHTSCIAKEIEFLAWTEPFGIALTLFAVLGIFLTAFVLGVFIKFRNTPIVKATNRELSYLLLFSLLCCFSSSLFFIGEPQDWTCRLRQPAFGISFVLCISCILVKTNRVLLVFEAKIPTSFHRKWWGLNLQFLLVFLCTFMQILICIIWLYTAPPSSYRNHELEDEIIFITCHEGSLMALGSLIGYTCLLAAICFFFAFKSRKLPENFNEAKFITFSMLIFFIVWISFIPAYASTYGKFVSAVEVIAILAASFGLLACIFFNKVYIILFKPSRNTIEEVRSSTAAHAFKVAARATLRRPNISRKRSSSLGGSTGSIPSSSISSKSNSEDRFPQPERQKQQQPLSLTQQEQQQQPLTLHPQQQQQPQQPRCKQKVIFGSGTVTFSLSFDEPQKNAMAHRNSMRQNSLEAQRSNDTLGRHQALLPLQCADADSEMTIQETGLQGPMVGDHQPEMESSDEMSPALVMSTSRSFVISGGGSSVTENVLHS
Summary of the method: (§1)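 CHO cells stably transfected with rat CaSR, grown in basal Ham's F-12 (0.3 mM Ca2+, 0.6 mM Mg2+). Overnight labelling with myo-[3H]inositol (0.5 µCi/mL). Cells washed, then 15 min at 37°C in basal medium with 10 mM LiCl, then 30 min at 37°C with 9 mM Ca2+ plus compound (10 mM ethanol stock diluted in medium). Reaction stopped with HClO4; [3H]IP isolated by ion exchange.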

[2] = target: T1, Extracellular calcium-sensing receptor (Rattus norvegicus); assay: Activity at rat CaSR in CHO cells assessed as inhibition of calcium ion-induced [3H]inositol phosphate accumulation at 10 uM; summary of the method: as §1
[3] = target: T2, Extracellular calcium-sensing receptor (Rattus norvegicus, UniProt P48442); assay: Activity at rat CaSR in CHO cells assessed as inhibition of calcium ion-induced [3H]inositol phosphate accumulation; summary of the method: as §1
T2 sequence (P48442 whole entry): T1 sequence (whole entry)

SMILES	inhibition [1]	inhibition [2]	IC50 [3]
CC(N[C@@H]1CCCC[C@H]1NS(=O)(=O)c1cccc(C(F)(F)F)c1)c1cccc2ccccc12 (relative stereo)	–	44%	–
CC(N[C@@H]1CCCC[C@H]1NS(=O)(=O)c1ccc([N+](=O)[O-])cc1)c1ccc2ccccc2c1 (relative stereo)	1%	20%	–
O=[N+]([O-])c1ccc(S(=O)(=O)N[C@@H]2CCCC[C@H]2NCc2cccc3ccccc23)cc1 (relative stereo)	1%	6%	–
C[C@@H](N[C@@H]1CCCC[C@H]1NS(=O)(=O)c1ccc(OC(F)(F)F)cc1)c1cccc2ccccc12	–	32%	–
CC(N[C@@H]1CCCC[C@H]1NS(=O)(=O)c1ccc(C(F)(F)F)cc1)c1cccc2ccccc12 (some centres undefined)	–	75%	–
C[C@H](N[C@H]1CCCC[C@@H]1NS(=O)(=O)c1ccc(OC(F)(F)F)cc1)c1cccc2ccccc12	–	20%	–
CC(C)(Cc1ccc2ccccc2c1)NC[C@@H](O)COc1cccc(Cl)c1C#N	77%	87%	460 nM
COc1ccc(OC)c(S(=O)(=O)N[C@@H]2CCCC[C@H]2NC(C)c2cccc3ccccc23)c1 (relative stereo)	–	0%	–
COc1ccc(S(=O)(=O)N[C@@H]2CCCC[C@H]2NC(C)c2cccc3ccccc23)cc1 (some centres undefined)	12%	62%	8000 nM
CC(N[C@@H]1CCCC[C@H]1NS(=O)(=O)c1ccc(Cl)cc1)c1cccc2ccccc12 (some centres undefined)	–	73%	–
C[C@@H](N[C@H]1CCCC[C@@H]1NS(=O)(=O)c1ccc(OC(F)(F)F)cc1)c1cccc2ccccc12	–	90%	2600 nM
CC(N[C@@H]1CCCC[C@H]1NS(=O)(=O)c1ccc(OC(F)(F)F)cc1)c1cccc2ccccc12 (relative stereo)	8%	78%	5400 nM
CC(N[C@H]1CCCC[C@@H]1NS(=O)(=O)c1ccc([N+](=O)[O-])cc1)c1ccc(-c2ccccc2)cc1 (relative stereo)	–	7%	–
CC(N[C@@H]1CCCC[C@H]1NC(=O)c1ccc(Cl)cc1)c1cccc2ccccc12 (relative stereo)	90%	106%	–
C[C@H](N[C@@H]1CCCC[C@H]1NS(=O)(=O)c1ccc(OC(F)(F)F)cc1)c1cccc2ccccc12	–	inactive	–
CC(N[C@@H]1CCCC[C@H]1NS(=O)(=O)c1ccc([N+](=O)[O-])cc1)c1cccc2ccccc12 (relative stereo)	–	56%	–

Other lines, results leading:

inhibition [1]	inhibition [2]	IC50 [3]	SMILES
36%	–	–	CC(N[C@@H]1CCCC[C@H]1NC(=O)c1ccccc1C(F)(F)F)c1cccc2ccccc12 (relative stereo)
–	60%	–	CC(N[C@@H]1CCCC[C@H]1NS(=O)(=O)c1cccc(Cl)c1)c1cccc2ccccc12 (relative stereo)
82%	103%	–	CC(N[C@@H]1CCCC[C@H]1NC(=O)c1ccc(Cl)c(Cl)c1)c1cccc2ccccc12 (relative stereo)
33%	78%	–	CC(N[C@@H]1CCCC[C@H]1NC(=O)c1ccccc1)c1cccc2ccccc12 (relative stereo)
19%	68%	–	CC(N[C@@H]1CCCC[C@H]1NC(=O)c1ccccc1Cl)c1cccc2ccccc12 (relative stereo)
–	inactive	–	C[C@H](N[C@H]1CCCC[C@@H]1NC(=O)c1ccc(OC(F)(F)F)cc1)c1cccc2ccccc12
35%	76%	–	CC(N[C@@H]1CCCC[C@H]1NC(=O)c1ccccn1)c1cccc2ccccc12 (relative stereo)
–	60%	–	CC(N[C@@H]1CCCC[C@H]1NS(=O)(=O)c1ccc(Cl)c(Cl)c1)c1cccc2ccccc12 (relative stereo)
–	100%	250 nM	C[C@@H](N[C@H]1CCCC[C@@H]1NC(=O)c1ccc(OC(F)(F)F)cc1)c1cccc2ccccc12
33%	–	–	CC(N[C@@H]1CCCC[C@H]1NC(=O)c1cc2ccccc2[nH]1)c1cccc2ccccc12 (relative stereo)
–	1%	–	CC(N[C@@H]1CCCC[C@H]1NC(=O)Oc1ccccc1)c1cccc2ccccc12 (relative stereo)
–	22%	–	C[C@H](N[C@@H]1CCCC[C@H]1NC(=O)c1ccc(OC(F)(F)F)cc1)c1cccc2ccccc12
–	95%	1700 nM	C[C@@H](N[C@@H]1CCCC[C@H]1NC(=O)c1ccc(OC(F)(F)F)cc1)c1cccc2ccccc12
50%	95%	900 nM	CC(N[C@@H]1CCCC[C@H]1NC(=O)c1ccc(OC(F)(F)F)cc1)c1cccc2ccccc12 (relative stereo)
–	59%	–	CC(N[C@@H]1CCCC[C@H]1NS(=O)(=O)c1ccc(Cl)c(Cl)c1Cl)c1cccc2ccccc12 (relative stereo)

Source: ChEMBL document CHEMBL1145339, “N1-Benzoyl-N2-[1-(1-naphthyl)ethyl]-trans-1,2-diaminocyclohexanes: Development of 4-chlorophenylcarboxamide (calhex 231) as a new calcium sensing receptor ligand demonstrating potent calcilytic activity” (J Med Chem, 2006)
